In ChEMBL document CHEMBL4043075, “Development of Fluorinated Analogues of Perhexiline with Improved Pharmacokinetic Properties and Retained Efficacy” (J Med Chem, 2017):
Active and inactive are the calls of the source. No cut-off for these calls is given here.

Key:
[1] = Drug uptake in BALB/c mouse myocardium at 10 mg/kg, po administered via gavage every 24 hrs for 7 days measured 1 hr post last dose by LC-MS/MS analysis; type: ADME, organism-based; conditions: read-out: Drug uptake
Outline: (§1)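 Male BALB/c mice, daily oral gavage at 10 mg/kg. Plasma and myocardium sampled 1, 4, 8 and 24 h after dosing, n = 3 per timepoint. […] Myocardium:plasma ratios taken from drug concentration or from AUC. Student's t-test used.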

[2] = Half life in human liver microsomes at 3 uM up to 45 mins in presence of NADPH by LC-MS/MS analysis; type: ADME, microsome
[3] = Half life in Sprague-Dawley rat liver microsomes at 3 uM up to 45 mins in presence of NADPH by LC-MS/MS analysis; type: ADME, microsome
CYP2D6 = CYP2D6 (Homo sapiens, UniProt P10635); test: Drug metabolism assessed as human CYP2D6-mediated compound degradation by measuring half life at 5 uM up to 45 mins in presence of NADPH by LC-MS/MS analysis; type: ADME
[4] = target: T1, Carnitine O-palmitoyltransferase 1, muscle isoform (Rattus norvegicus, UniProt Q63704); test: Inhibition of Wistar rat heart mitochondrial CPT-1 assessed as reduction in conversion of palmitoyl CoA and L-carnitine into palmitoylcarnitine preincubated for 3 mins followed by L-carnitine and palmitoyl CoA addition measured for 3.5 mins by spectrophotometric analysis
T1 sequence (Q63704 whole entry): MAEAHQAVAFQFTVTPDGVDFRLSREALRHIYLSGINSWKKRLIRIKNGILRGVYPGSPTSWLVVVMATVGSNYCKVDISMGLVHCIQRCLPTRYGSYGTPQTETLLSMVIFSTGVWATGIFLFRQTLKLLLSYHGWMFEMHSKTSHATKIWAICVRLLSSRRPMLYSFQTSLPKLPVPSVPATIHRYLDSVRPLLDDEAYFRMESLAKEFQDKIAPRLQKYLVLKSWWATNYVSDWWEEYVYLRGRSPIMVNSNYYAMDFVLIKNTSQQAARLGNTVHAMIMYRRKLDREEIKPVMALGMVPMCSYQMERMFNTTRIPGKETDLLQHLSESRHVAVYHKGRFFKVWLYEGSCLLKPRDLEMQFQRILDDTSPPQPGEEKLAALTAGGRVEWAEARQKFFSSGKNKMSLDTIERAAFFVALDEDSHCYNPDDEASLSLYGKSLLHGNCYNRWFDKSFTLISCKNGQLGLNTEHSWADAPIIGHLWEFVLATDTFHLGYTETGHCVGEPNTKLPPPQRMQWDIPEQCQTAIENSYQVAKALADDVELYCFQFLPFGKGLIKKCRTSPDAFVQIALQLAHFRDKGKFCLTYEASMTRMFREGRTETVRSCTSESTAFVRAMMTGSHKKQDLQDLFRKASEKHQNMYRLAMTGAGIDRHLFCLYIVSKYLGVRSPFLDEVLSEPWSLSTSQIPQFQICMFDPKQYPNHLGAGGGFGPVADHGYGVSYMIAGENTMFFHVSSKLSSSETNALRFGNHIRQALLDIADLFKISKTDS

[5] = Plasma concentration in BALB/c mouse at 10 mg/kg, po administered via gavage every 24 hrs for 7 days measured at 1 hr post last dose by LC-MS/MS analysis; type: ADME, organism-based; outline: as §1
[6] = Plasma concentration in BALB/c mouse at 10 mg/kg, po administered via gavage every 24 hrs for 7 days measured 4 hrs post last dose by LC-MS/MS analysis; type: ADME, organism-based; outline: as §1
[7] = Plasma concentration in BALB/c mouse at 10 mg/kg, po administered via gavage every 24 hrs for 7 days measured 8 hrs post last dose by LC-MS/MS analysis; type: ADME, organism-based; outline: as §1
[8] = Drug uptake in BALB/c mouse myocardium at 10 mg/kg, po administered via gavage every 24 hrs for 7 days measured 4 hrs post last dose by LC-MS/MS analysis; type: ADME, organism-based; conditions: read-out: Drug uptake; outline: as §1
[9] = Drug uptake in BALB/c mouse myocardium at 10 mg/kg, po administered via gavage every 24 hrs for 7 days measured 8 hrs post last dose by LC-MS/MS analysis; type: ADME, organism-based; conditions: read-out: Drug uptake; outline: as §1
[10] = AUC (0 to 24 hrs) in BALB/c mouse plasma at 10 mg/kg, po administered via gavage every 24 hrs for 7 days measured post last dose by LC-MS/MS analysis; type: ADME, organism-based; set-up: dose 10 mg/kg, time < 24 hr, route oral; outline: as §1
[11] = AUC (0 to 24 hrs) in BALB/c mouse myocardium at 10 mg/kg, po administered via gavage every 24 hrs for 7 days measured post last dose by LC-MS/MS analysis; type: ADME, organism-based; set-up: time < 24 hr, dose 10 mg/kg, route oral; outline: as §1
[12] = Plasma concentration in Sprague-Dawley rat at 10 mg/kg, po administered via gavage every 24 hrs measured at 1 hr post dose by LC-MS/MS analysis; type: ADME, organism-based
Outline: (§2)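 Male Sprague-Dawley rats, daily oral dosing at 10 mg/kg. Plasma sampled at 1, 2, 4, 8 and 24 h after dosing, n = 3 per timepoint. Myocardium measured at 1 and 8 h. Myocardium:plasma ratio taken from drug concentration.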

[13] = Plasma concentration in Sprague-Dawley rat at 10 mg/kg, po administered via gavage every 24 hrs measured at 2 hrs post last dose by LC-MS/MS analysis; type: ADME, organism-based; outline: as §2
[14] = Plasma concentration in Sprague-Dawley rat at 10 mg/kg, po administered via gavage every 24 hrs measured at 4 hrs post last dose by LC-MS/MS analysis; type: ADME, organism-based; outline: as §2
[15] = Plasma concentration in Sprague-Dawley rat at 10 mg/kg, po administered via gavage every 24 hrs measured at 8 hrs post last dose by LC-MS/MS analysis; type: ADME, organism-based; outline: as §2
[16] = Drug uptake in Sprague-Dawley rat myocardium at 10 mg/kg, po administered via gavage every 24 hrs measured at 1 hr post last dose by LC-MS/MS analysis; type: ADME, organism-based; conditions: read-out: Drug uptake; outline: as §2
[17] = Drug uptake in Sprague-Dawley rat myocardium at 10 mg/kg, po administered via gavage every 24 hrs measured at 8 hrs post last dose by LC-MS/MS analysis; type: ADME, organism-based; conditions: read-out: Drug uptake; outline: as §2
[18] = Ratio of drug level in myocardium to plasma in BALB/c mouse at 10 mg/kg, po administered via gavage every 24 hrs for 7 days measured 1 hr post last dose by LC-MS/MS analysis; type: ADME, organism-based; conditions: myocardium and plasma; outline: as §1
[19] = Ratio of drug level in myocardium to plasma in BALB/c mouse at 10 mg/kg, po administered via gavage every 24 hrs for 7 days measured 4 hrs post last dose by LC-MS/MS analysis; type: ADME, organism-based; conditions: myocardium and plasma; outline: as §1
[20] = Ratio of drug level in myocardium to plasma in BALB/c mouse at 10 mg/kg, po administered via gavage every 24 hrs for 7 days measured 8 hrs post last dose by LC-MS/MS analysis; type: ADME, organism-based; conditions: myocardium and plasma; outline: as §1
[21] = Ratio of drug level in myocardium to plasma in Sprague-Dawley rat at 10 mg/kg, po administered via gavage every 24 hrs measured at 1 hr post dose by LC-MS/MS analysis; type: ADME, organism-based; conditions: myocardium and plasma; outline: as §2
[22] = Ratio of drug level in myocardium to plasma in Sprague-Dawley rat at 10 mg/kg, po administered via gavage every 24 hrs measured at 8 hrs post dose by LC-MS/MS analysis; type: ADME, organism-based; conditions: myocardium and plasma; outline: as §2
[23] = Ratio of AUC (0 to 24 hrs) in myocardium to plasma in BALB/c mouse at 10 mg/kg, po administered via gavage every 24 hrs for 7 days measured post last dose by LC-MS/MS analysis; type: ADME, organism-based; conditions: myocardium and plasma, read-out: Ratio AUC; outline: as §1
Heart [24] = test: Cardioprotective activity in Langendorff perfused C57BL/6 mouse heart assessed as increase in cardiac contractility at 10 uM perfused for 30 mins in presence of high fat relative to control; type: functional
Outline: (§3)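 Isolated C57BL/6 hearts (25-30 g) retrogradely perfused at constant 80 mmHg, 37 °C, 95% O2/5% CO2, with modified Krebs containing 1.2 mM sodium palmitate conjugated to 3% BSA. After 10 min stabilisation, 30 min perfusion with control buffer or compound at 2 or 10 µM. LVdP/dt max and min derived from LV pressure over 40 min; mean ± SEM, n = 12-19, 1-way ANOVA with Bonferroni.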

Heart [25] = test: Cardioprotective activity in Langendorff perfused C57BL/6 mouse heart assessed as increase in cardiac relaxation at 10 uM perfused for 30 mins in presence of high fat relative to control; type: functional; outline: as §3
Heart [26] = test: Cardioprotective activity against Langendorff perfused C57BL/6 mouse heart assessed as lusitropic effect at 10 uM measured for 40 mins reperfusion period in presence of high fat; type: functional, tissue-based; outline: as §3
[27] = Stability of the compound in pH 7.4 PBS buffer at 37 degC after 1 hr; type: physicochemical; conditions: pH 7.4, 1 h
Outline: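 Compound incubated 1 h in pH 7.4 PBS at 37 °C, then checked for decomposition.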

Heart [28] = test: Cardioprotective activity in Langendorff perfused C57BL/6 mouse heart perfused for 30 mins in presence of high fat; type: functional, tissue-based
Heart [29] = test: Cardioprotective activity against Langendorff perfused C57BL/6 mouse heart assessed as lusitropic effect at 2 uM measured for 40 mins reperfusion period in presence of high fat; type: functional, tissue-based; outline: as §3

Sequence of CYP2D6 (P10635 whole entry, canonical isoform): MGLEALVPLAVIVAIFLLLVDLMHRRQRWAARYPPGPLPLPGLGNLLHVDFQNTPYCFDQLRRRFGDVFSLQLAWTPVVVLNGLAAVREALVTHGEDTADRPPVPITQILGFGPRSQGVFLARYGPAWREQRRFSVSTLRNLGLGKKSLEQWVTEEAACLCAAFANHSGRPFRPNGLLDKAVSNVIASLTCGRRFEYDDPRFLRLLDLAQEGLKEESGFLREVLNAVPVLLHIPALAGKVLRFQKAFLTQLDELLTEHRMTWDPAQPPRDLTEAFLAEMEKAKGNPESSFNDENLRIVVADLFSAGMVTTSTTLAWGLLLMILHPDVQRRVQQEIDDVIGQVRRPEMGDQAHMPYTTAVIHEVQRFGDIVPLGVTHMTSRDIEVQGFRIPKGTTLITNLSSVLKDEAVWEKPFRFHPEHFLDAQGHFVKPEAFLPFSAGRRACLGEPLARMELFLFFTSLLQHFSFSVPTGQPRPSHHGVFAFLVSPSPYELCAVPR

FC1(F)CCC(C(CC2CCCCN2)C2CCCCC2)CC1 (stereo unspecified) showed a concentration at 1 h [1] of 3730 ng/mL, a half-life at 3 µM [2] greater than 500 min and a half-life at 3 µM [3] of 72 min. It also gave a half-life at 5 µM (CYP2D6) of 104 min, an IC50 [4] of 45 µM and a concentration at 1 h [5] of 346 ng/mL. It also gave a concentration at 4 h [6] of 172 ng/mL, a concentration at 8 h [7] of 192 ng/mL and a concentration at 4 h [8] of 1880 ng/mL. For the same molecule, the concentration at 8 h [9] was 1830 ng/mL, the AUC at 24 h [10] was 3760 ng·h/mL and the AUC at 24 h [11] was 32400 ng·h/mL. For the same molecule, the concentration at 1 h [12] was 386 ng/mL, the concentration at 2 h [13] was 375 ng/mL and the concentration at 4 h [14] was 297 ng/mL. It also gave a concentration at 8 h [15] of 179 ng/mL, a concentration at 1 h [16] of 5910 ng/mL and a concentration at 8 h [17] of 1290 ng/mL. The Kp at 1 h [18] was 10.7, the Kp at 4 h [19] was 10.9 and the Kp at 8 h [20] was 9.5. For the same molecule, the Kp at 1 h [21] was 15.3, the Kp at 8 h [22] was 7.2 and the Kp [23] was 8.6. For the same molecule, the “fold change (FC)” value (Heart [24]) was 1.8, the “fold change (FC)” value (Heart [25]) was 2.7 and the Activity (Heart [26]) was “Active”. The Stability [27] was “Stable” and the Activity (Heart [28]) was “Dose-dependent effect”.
In the case of Fc1ccc(C(CC2CCCCN2)C2CCCCC2)cc1 (stereo unspecified), the half-life at 3 µM [2] is reported as 79 min, the half-life at 3 µM [3] is reported as 7 min and the Stability [27] is reported as “Stable”.
With C1CCC(CC(C2CCCC2)C2CCC2)NC1 (stereo unspecified) the half-life at 3 µM [2] was 51 min, the half-life at 3 µM [3] was 7 min and the Stability [27] was “Stable”.
Work on C1CCC(CC(C2CCCC2)C2CCCC2)NC1 (stereo unspecified) yielded a half-life at 3 µM [2] of 50 min, a half-life at 3 µM [3] of 14 min and an IC50 [4] of 19 µM. For the same molecule, the Stability [27] was “Stable”.
With C1CCC(C(CC2CCCCN2)C2CCCCC2)CC1 (racemic) the Activity (Heart [29]) was “Active”.
In the case of C1CCC(C(CC2CCCCN2)C2CCCC2)CC1 (stereo unspecified), the half-life at 3 µM [2] is reported as greater than 150 min, the half-life at 3 µM [3] is reported as 19 min and the half-life at 5 µM (CYP2D6) is reported as 16 min. The IC50 [4] was 11 µM and the Stability [27] was “Stable”.
In the case of C1CCC(C(CC2CCCCN2)C2CCC2)CC1 (stereo unspecified), the half-life at 3 µM [2] is reported as greater than 200 min, the half-life at 3 µM [3] is reported as 10 min and the Stability [27] is reported as “Stable”.
In the case of FC1CCC(C(CC2CCCCN2)C2CCC(F)CC2)CC1 (stereo unspecified), the Stability [27] is reported as “Unstable”.
For CC1(C)CCC(C(CC2CCCCN2)C2CCCCC2)CC1 (stereo unspecified), the half-life at 3 µM [2] was 77 min, the half-life at 3 µM [3] was 20 min and the Stability [27] was “Stable”.
With C1CCC(C(CC2CCCCN2)C2CC2)CC1 (stereo unspecified) the half-life at 3 µM [2] was 124 min, the half-life at 3 µM [3] was 3 min and the Stability [27] was “Stable”.
In the case of CC(C)(COP(=O)(O)OP(=O)(O)OC[C@H]1O[C@@H](n2cnc3c(N)ncnc32)[C@H](O)[C@@H]1OP(=O)(O)O)[C@@H](O)C(=O)NCCC(=O)NCCSC(=O)CC(=O)O [MALONYL-COENZYME A], the IC50 [4] is reported as 1.2 µM.
